Measured values from PubChem BioAssay.
Inconclusive results are not listed.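 How the source made its calls, unless noted: active means viability at or below 27.92% in each of two runs, the all-compound median minus 4 SD; inconclusive means no clear call, values can overlap the other calls; inactive means the rest.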

Assays:
[1] = OD615 S. cerevisiae growth inhibition, permissive medium, pilot counter-assay, permissive growth control for S. cerevisiae lifespan shortening project (AID 705;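 active means growth inhibition above 25% in both replicates, a cutoff set 3 SD above the mean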); settings: OD615, 24 h, at 10 µM, stronger effect = higher value
Outline: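 Test system: Saccharomyces cerevisiae strain carrying genetically modified DeaD replicative-lifespan system; buffer or medium: SC raffinose/galactose permissive medium; dosing: one dose 10 µM, DMSO 0.25% final; times: 24 h exposure, 30 °C; measured by: OD at 615 nm; read-out basis: growth inhibition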

[2] = Restrictive medium S. cerevisiae growth inhibition, OD615, pilot screen of yeast lifespan reduction project, restrictive growth control (AID 706;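 active means growth inhibition above a set limit, 3 SD over mean compound inhibition, in both replicates, cut at about 43% in these data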;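 further: modified DeaD lifespan yeast strain shifted to restrictive glucose medium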); settings: OD615, 48 h, at 10 µM, stronger effect = higher value
Outline: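 material = engineered S. cerevisiae DeaD strain | buffer or medium = glucose-based CSMM-D restrictive medium | dosing = one concentration, 10 µM final, 0.25% DMSO | schedule = 4 h pre-growth plus 48 h compound exposure, 30 °C | detection = OD615 absorbance reading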

[3] = viability gain of MRP-1-high H69AR cells under doxorubicin, pilot screen, MRP-1 activator project, CellTiter-Glo, duplicate (AID 807;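 active means viability increase at or above a cutoff of the median across tested compounds plus 3 SD, cut at about 8.5% in these data, passing the limit was not always enough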;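 further: compound pretreatment 18-22 h then 72 h combined with doxorubicin; 0% = doxorubicin alone and 100% = vehicle without doxorubicin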); settings: H69AR viability with doxorubicin, CellTiter-Glo luminescence; at 10 µM; stronger effect = higher value
[4] = growth suppression of beta-catenin knockout HCT116, pilot screen, human colon tumor cells (AID 823;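 active means cell viability at or below a set limit in both duplicate runs, the limit being the all-compound median minus 4 SD, cut at about 23% in these data, passing the limit was not always enough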;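 further: 0% = wells killed by 20 µM Hyamine and 100% = untreated DMSO cell wells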); settings: CellTiter-Glo, 60 h, at 10 µM, stronger effect = lower value
[5] = growth suppression of PTEN-deleted HCT116, pilot screen, cell-based, HCT116 clonal line, CellTiter-Glo (AID 824); settings: 60 h, at 10 µM, stronger effect = lower value;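 further: 0% = 20 µM Hyamine control and 100% = vehicle cell control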
[6] = inhibitors of the yeast RAM network, pilot screen, dse1pr::URA3 reporter, 5-FOA selection (AID 869;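 active means inhibition over a set limit, the all-compound mean plus 3 SD, in both replicate runs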;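 further: 0% = DMSO wells with no growth and 100% = 10 µM 1-NA-PP1 with full growth; RAM network block rescues cells from 5-FOA so hits raise OD615 growth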); settings: S. cerevisiae dse1pr::URA3 5-FOA growth, OD615, 2 d, at 10 µM, stronger effect = higher value
[7] = RAM signaling pathway blockade in yeast – S. cerevisiae, Pdr1DBD-CYC8 efflux-inhibited sensitized strain, primary screen (AID 1298;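 active means RAM network inhibition above 8.4% in each of two replicates, 3 SD over the compound average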;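 further: 0% = DMSO untreated cells without growth and 100% = 10 µM 1-NA-PP1 full growth; higher means more yeast growth rescued from 5-FOA killing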); settings: S. cerevisiae cbk1-as DSE1-URA3 strain, 5-FOA growth OD615, 2 d; at 50 µM; stronger effect = higher value

CCCCCP(=O)(O)c1ccccc1
inactive: growth inhibition [1] -5.12% | growth inhibition [2] -13.1% | viability increase [3] -1.16% | viability [4] 95.2% | viability [5] 103% | inhibition [6] 0.735% | RAM network inhibition [7] 2.16%

C=Cn1ccnc1P(=S)(c1cc(N(CC)CC)ns1)c1nccn1C=C
inactive: growth inhibition [1] -0.585% | growth inhibition [2] 21.8% | viability increase [3] -0.61% | viability [4] 92.1% | viability [5] 90.5% | inhibition [6] 1.49% | RAM network inhibition [7] 2.27%

COc1ccccc1N=Cc1c(O)n(C)c(=O)n(C)c1=O
inactive: growth inhibition [1] -6.69% | growth inhibition [2] 1.98% | viability increase [3] 0.23% | viability [4] 87.1% | viability [5] 99.6% | inhibition [6] -0.295% | RAM network inhibition [7] 2.71%

C=Cn1ccnc1P(=S)(c1nccn1C=C)C1CCCCC1
inactive: growth inhibition [1] 0.2% | growth inhibition [2] -2.3% | viability increase [3] -1.76% | viability [4] 92.3% | viability [5] 93.1% | inhibition [6] 0.82% | RAM network inhibition [7] 3.48%

O/N=C/c1c[nH]c2ccccc12
inactive: growth inhibition [1] 4.87% | growth inhibition [2] 0.865% | viability increase [3] -4.62% | viability [4] 99.9% | viability [5] 94.4% | inhibition [6] 2.54% | RAM network inhibition [7] 3.59%

c1ccc2sc(C3CCCNC3)nc2c1 (centres undefined)
inactive: growth inhibition [1] -10.6% | growth inhibition [2] -19.7% | viability increase [3] -1.16% | viability [4] 97.6% | viability [5] 97.4% | inhibition [6] 2.33% | RAM network inhibition [7] 0.56%

CN(C)C(=O)Oc1ccc(-c2nnco2)cc1
inactive: growth inhibition [1] 0.38% | growth inhibition [2] -1.25% | viability increase [3] 1.79% | viability [4] 104% | viability [5] 99.7% | inhibition [6] 1.48% | RAM network inhibition [7] 0.73%
